Activity calls are given as the source filed them. The calls are words filed in the database; no cut-off is given here.
What was measured:
[1] = tested on: ASPC1; assay: Anticlonogenic activity against human Aspc-1 cells at 2 uM after 21 days by crystal violet staining based assay relative to control; type: functional; conditions: ASPC1, 504 h
How it was run: (§1)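 Anchorage-dependent colony formation: AsPC-1 cells seeded at 1000 cells/well in six-well plates and treated with compound. Colony formation is expressed as percent of vehicle treatment. Mean ± SD from at least three independent experiments, each in duplicate.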

[2] = target: T1, Glutaminase liver isoform, mitochondrial (Homo sapiens, UniProt Q9UI32); assay: Inhibition of recombinant human His-tagged GAB (P56 to V602 residues) expressed in Escherichia coli C41(DE3)pLysS using glutamine as substrate preincubated for 10 mins followed by substrate addition measured after 60 mins by glutamate dehydrogenase coupled enzyme assay
T1 sequence (Q9UI32 whole entry): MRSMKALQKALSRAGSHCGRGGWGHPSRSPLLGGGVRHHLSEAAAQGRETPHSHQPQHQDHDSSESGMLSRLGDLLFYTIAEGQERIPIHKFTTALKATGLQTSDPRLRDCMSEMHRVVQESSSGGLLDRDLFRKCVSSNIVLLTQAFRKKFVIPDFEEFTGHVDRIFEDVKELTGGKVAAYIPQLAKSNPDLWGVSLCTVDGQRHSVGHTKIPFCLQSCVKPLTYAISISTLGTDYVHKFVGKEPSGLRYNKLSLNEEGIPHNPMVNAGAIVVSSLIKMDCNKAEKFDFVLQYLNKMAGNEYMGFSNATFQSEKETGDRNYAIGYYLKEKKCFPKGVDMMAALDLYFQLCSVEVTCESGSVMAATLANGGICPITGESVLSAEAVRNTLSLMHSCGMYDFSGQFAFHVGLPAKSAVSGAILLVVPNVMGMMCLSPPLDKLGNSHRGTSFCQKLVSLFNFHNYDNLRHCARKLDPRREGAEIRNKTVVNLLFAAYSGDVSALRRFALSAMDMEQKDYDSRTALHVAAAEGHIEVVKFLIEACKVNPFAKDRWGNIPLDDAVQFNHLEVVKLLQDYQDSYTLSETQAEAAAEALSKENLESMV

[3] = target: T2, Glutaminase kidney isoform, mitochondrial (Homo sapiens, UniProt O94925); assay: Inhibition of recombinant human His-tagged KGA (L123 to L669 residues) expressed in Escherichia coli BL21(DE3)pLysS using glutamine substrate preincubated for 10 mins followed by substrate addition measured after 60 mins by glutamate dehydrogenase coupled enzyme assay
T2 sequence (O94925 whole entry): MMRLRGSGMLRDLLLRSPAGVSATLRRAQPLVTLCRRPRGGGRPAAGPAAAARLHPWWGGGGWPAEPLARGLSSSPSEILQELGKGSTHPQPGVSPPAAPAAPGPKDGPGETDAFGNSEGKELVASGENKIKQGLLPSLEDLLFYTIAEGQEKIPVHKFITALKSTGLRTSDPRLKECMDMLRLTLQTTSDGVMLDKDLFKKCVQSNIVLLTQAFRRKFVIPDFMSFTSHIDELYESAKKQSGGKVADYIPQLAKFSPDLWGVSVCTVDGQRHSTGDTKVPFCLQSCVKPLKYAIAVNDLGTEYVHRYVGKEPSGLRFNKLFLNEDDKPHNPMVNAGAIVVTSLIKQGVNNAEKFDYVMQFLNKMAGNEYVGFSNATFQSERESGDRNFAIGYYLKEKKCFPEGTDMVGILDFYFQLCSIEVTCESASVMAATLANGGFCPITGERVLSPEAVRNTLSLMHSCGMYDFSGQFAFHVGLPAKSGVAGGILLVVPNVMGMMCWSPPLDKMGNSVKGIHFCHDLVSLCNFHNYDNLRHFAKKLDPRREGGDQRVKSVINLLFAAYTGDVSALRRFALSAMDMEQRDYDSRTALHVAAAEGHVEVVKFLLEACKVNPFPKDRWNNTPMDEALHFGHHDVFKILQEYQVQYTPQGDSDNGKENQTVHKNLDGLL

[4] = target: T2, Glutaminase kidney isoform, mitochondrial; assay: Inhibition of recombinant human MCF7 cells derived His-tagged GAC (L123 to S598 residues) expressed in Escherichia coli C41(DE3)pLysS using glutamine as substrate preincubated for 10 mins followed by substrate addition measured after 60 mins by glutamate dehydrogenase coupled enzyme assay
How it was run: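 Human GAC cloned from MCF7 cDNA into pET28a(+) as a His-tagged construct. Expressed in E. coli C41(DE3)pLysS in Terrific Broth with kanamycin, induced with 1 mM IPTG for 6 h at 25 °C. Purified on Ni2+ resin with 500 mM imidazole elution and exchanged into 50 mM NaH2PO4, 50 mM Tris-HCl pH 8.0, 2 mM DTT, 50% glycerol. Activity measured by two-step glutaminase assay.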

[5] = species on record: Homo sapiens; assay: Selectivity index, ratio of IC50 for recombinant human His-tagged GAB (P56-V602 residues) expressed in Escherichia coli C41(DE3)pLysS to IC50 for recombinant human His-tagged KGA (L123 to L669 residues) expressed in Escherichia coli BL21(DE3)pLysS
[6] = tested on: ASPC1; assay: Anticlonogenic activity against human Aspc-1 cells at 10 uM after 21 days by crystal violet staining based assay relative to control; type: functional; conditions: ASPC1, 504 h; how it was run: as §1
[7] = tested on: ASPC1; assay: Growth inhibition of human Aspc-1 cells after 72 hrs by MTS assay; type: functional, cell-based; conditions: ASPC1, 72 h
How it was run: (§2)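 Growth inhibition by MTS viability read-out. Cells seeded in 96-well plates at 4000/well (AsPC-1) or 8500/well (MDA-MB-231). Mean ± SD from at least three independent experiments, each in duplicate.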

[8] = tested on: MDA-MB-231; assay: Growth inhibition of human MDA-MB-231 cells after 72 hrs by MTS assay; type: functional, cell-based; conditions: MDA-MB-231, 72 h; how it was run: as §2
[9] = target: T3, Glutaminase liver isoform, mitochondrial (Homo sapiens) (UniProt Q9UI32); assay: Inhibition of human GLS2 in GLS1 deficient human Aspc-1 cells assessed as decrease in cellular glutamate production after 4 hrs by amplex red glutamic acid assay
T3 sequence (whole entry): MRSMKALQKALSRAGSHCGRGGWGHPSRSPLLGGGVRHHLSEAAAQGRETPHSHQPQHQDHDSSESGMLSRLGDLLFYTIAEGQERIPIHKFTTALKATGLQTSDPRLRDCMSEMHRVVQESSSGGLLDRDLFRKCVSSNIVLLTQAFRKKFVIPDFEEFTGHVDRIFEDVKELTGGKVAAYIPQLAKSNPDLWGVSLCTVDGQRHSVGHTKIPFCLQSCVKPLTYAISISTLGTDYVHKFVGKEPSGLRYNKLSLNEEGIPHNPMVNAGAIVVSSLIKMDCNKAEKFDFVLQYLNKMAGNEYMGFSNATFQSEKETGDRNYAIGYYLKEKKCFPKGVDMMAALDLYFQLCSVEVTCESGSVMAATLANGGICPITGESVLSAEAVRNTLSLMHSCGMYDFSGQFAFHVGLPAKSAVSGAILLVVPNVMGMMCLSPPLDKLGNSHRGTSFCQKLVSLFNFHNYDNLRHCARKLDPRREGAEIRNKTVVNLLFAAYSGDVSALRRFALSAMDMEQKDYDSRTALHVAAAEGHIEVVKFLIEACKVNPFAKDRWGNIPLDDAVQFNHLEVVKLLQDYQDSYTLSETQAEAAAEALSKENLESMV
How it was run: (§3)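 GLS-knockout AsPC-1 cells made with GLS-KO ZFN mRNA, single-cell cloned, and grown in glutamine-free RPMI 1640 with 10% FBS. Cells seeded at 30 000/well and grown 24 h at 37 °C. Treated 4 h with 1% DMSO vehicle or 3.13−100 μM inhibitor, washed with PBS, and lysed in NP-40 buffer (4 °C, 20 min). Lysate glutamate measured by Amplex Red. Three independent experiments in duplicate.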

[10] = target: T3, Glutaminase liver isoform, mitochondrial (Homo sapiens); assay: Inhibition of human GLS2 in GLS1 deficient human Aspc-1 cells assessed as decrease in cellular glutamate production at 3.13 to 100 uM after 4 hrs by amplex red glutamic acid assay; how it was run: as §3
[11] = Inhibition of recombinant human His-tagged KGA S384A mutant expressed in Escherichia coli BL21(DE3)pLysS using glutamine substrate preincubated for 10 mins followed by substrate addition measured after 60 mins
[12] = Inhibition of recombinant human His-tagged KGA R387A mutant expressed in Escherichia coli BL21(DE3)pLysS using glutamine substrate preincubated for 10 mins followed by substrate addition measured after 60 mins
[13] = Inhibition of recombinant human His-tagged KGA R387L mutant expressed in Escherichia coli BL21(DE3)pLysS using glutamine substrate preincubated for 10 mins followed by substrate addition measured after 60 mins
[14] = Inhibition of recombinant human His-tagged KGA K507A mutant expressed in Escherichia coli BL21(DE3)pLysS using glutamine substrate preincubated for 10 mins followed by substrate addition measured after 60 mins
[15] = species on record: Homo sapiens; assay: Selectivity ratio of IC50 for recombinant human His-tagged KGA S384A mutant expressed in Escherichia coli BL21(DE3)pLysS to IC50 for human His-tagged KGA (L123 to L669 residues) expressed in Escherichia coli BL21(DE3)pLysS
[16] = species on record: Homo sapiens; assay: Selectivity ratio of IC50 for recombinant human His-tagged KGA R387A mutant expressed in Escherichia coli BL21(DE3)pLysS to IC50 for human His-tagged KGA (L123 to L669 residues) expressed in Escherichia coli BL21(DE3)pLysS
[17] = species on record: Homo sapiens; assay: Selectivity ratio of IC50 for recombinant human His-tagged KGA R387L mutant expressed in Escherichia coli BL21(DE3)pLysS to IC50 for human His-tagged KGA (L123 to L669 residues) expressed in Escherichia coli BL21(DE3)pLysS
[18] = species on record: Homo sapiens; assay: Selectivity ratio of IC50 for recombinant human His-tagged KGA K507A mutant expressed in Escherichia coli BL21(DE3)pLysS to IC50 for human His-tagged KGA (L123 to L669 residues) expressed in Escherichia coli BL21(DE3)pLysS
[19] = target: Glutaminase 1/2 (Homo sapiens) (UniProt O94925+Q9UI32); conditions: 3.13 to 100 uM
[20] = compound: Cc1cc(/C=C2\SC(=O)NC2=O)c(C)n1-c1ccc(-c2ccc(/C=C3\SC(=O)NC3=O)cc2)cc1; assay: (§4) Mixed-type inhibition of recombinant human KGA (L123 to L669 residues) expressed in Escherichia coli BL21(DE3)pLysS assessed as Vmax for substrate at 0.05 uM using glutamine substrate preincubated for 10 mins followed by substrate addition measured after 60 mins by Linerweaver-Burk plot analysis (reference value: 26.2 +/- 0.2 nmol/min/ug)
How it was run: (§5)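 Kinetic analysis on human KGA: glutamine saturation profiles recorded at 0−0.4 μM inhibitor. Km and Vmax derived at each inhibitor concentration to assign the inhibition mode.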

[21] = compound: Cc1cc(/C=C2\SC(=O)NC2=O)c(C)n1-c1ccc(-c2ccc(/C=C3\SC(=O)NC3=O)cc2)cc1; assay: as §4, with “0.1” for “0.05”; how it was run: as §5
[22] = compound: Cc1cc(/C=C2\SC(=O)NC2=O)c(C)n1-c1ccc(-c2ccc(/C=C3\SC(=O)NC3=O)cc2)cc1; assay: as §4, with “0.2” for “0.05”; how it was run: as §5
[23] = compound: Cc1cc(/C=C2\SC(=O)NC2=O)c(C)n1-c1ccc(-c2ccc(/C=C3\SC(=O)NC3=O)cc2)cc1; assay: as §4, with “0.4” for “0.05”; how it was run: as §5
[24] = compound: Cc1cc(/C=C2\SC(=O)NC2=O)c(C)n1-c1ccc(-c2ccc(/C=C3\SC(=O)NC3=O)cc2)cc1; assay: as §4, with “Km” for “Vmax”, “25.5” for “26.2”, “0.6 mM)” for “0.2 nmol/min/ug)”; how it was run: as §5
[25] = compound: Cc1cc(/C=C2\SC(=O)NC2=O)c(C)n1-c1ccc(-c2ccc(/C=C3\SC(=O)NC3=O)cc2)cc1; assay: as §4, with “Km” for “Vmax”, “0.1” for “0.05”, “25.5” for “26.2”, “0.6 mM)” for “0.2 nmol/min/ug)”; how it was run: as §5

**Q.** What does the source list for `O=C1NC(=O)/C(=C/c2ccc(-c3ccc(-n4c(-c5ccccc5)cc(/C=C5\SC(=O)NC5=O)c4-c4ccccc4)cc3)cc2)S1`?
**A.** inhibition at 2 µM [1]: 79%; IC50 [2]: 261 nM; IC50 [3]: 45 nM; IC50 [4]: 151 nM; Ratio IC50 [5]: 5.8; inhibition at 10 µM [6]: 94%; IC50 [7]: 10000 nM; IC50 [8]: 13400 nM; inhibition [9]: Dose-dependent effect; inhibition [10]: Active; IC50 [11]: 78 nM; IC50 [12]: 8880 nM; IC50 [13]: 603 nM; IC50 [14]: 187 nM; Ratio IC50 [15]: 1.7; Ratio IC50 [16]: 197; Ratio IC50 [17]: 13.4; Ratio IC50 [18]: 4.2; inhibition [19]: Active

B1: Glutaminase kidney isoform, mitochondrial (Homo sapiens), O94925 (protein)
chain: MMRLRGSGMLRDLLLRSPAGVSATLRRAQPLVTLCRRPRGGGRPAAGPAAAARLHPWWGGGGWPAEPLARGLSSSPSEILQELGKGSTHPQPGVSPPAAPAAPGPKDGPGETDAFGNSEGKELVASGENKIKQGLLPSLEDLLFYTIAEGQEKIPVHKFITALKSTGLRTSDPRLKECMDMLRLTLQTTSDGVMLDKDLFKKCVQSNIVLLTQAFRRKFVIPDFMSFTSHIDELYESAKKQSGGKVADYIPQLAKFSPDLWGVSVCTVDGQRHSTGDTKVPFCLQSCVKPLKYAIAVNDLGTEYVHRYVGKEPSGLRFNKLFLNEDDKPHNPMVNAGAIVVTSLIKQGVNNAEKFDYVMQFLNKMAGNEYVGFSNATFQSERESGDRNFAIGYYLKEKKCFPEGTDMVGILDFYFQLCSIEVTCESASVMAATLANGGFCPITGERVLSPEAVRNTLSLMHSCGMYDFSGQFAFHVGLPAKSGVAGGILLVVPNVMGMMCWSPPLDKMGNSVKGIHFCHDLVSLCNFHNYDNLRHFAKKLDPRREGGDQRVKSVINLLFAAYTGDVSALRRFALSAMDMEQRDYDSRTALHVAAAEGHVEVVKFLLEACKVNPFPKDRWNNTPMDEALHFGHHDVFKILQEYQVQYTPQGDSDNGKENQTVHKNLDGLL
**Q.** For B1, which Vmax [20] is on record?
**A.** 26.3 nmol/min/µg

**Q.** And the Vmax [21]?
**A.** 26.2 nmol/min/µg

**Q.** And the Vmax [22]?
**A.** 22.9 nmol/min/µg

**Q.** What about the Vmax [23] of the same molecule?
**A.** 15 nmol/min/µg

**Q.** And the Km [24]?
**A.** 50.9 mM

**Q.** And the Km [25]?
**A.** 69.7 mM
